ChEMBL document CHEMBL1641445, “Synthesis, antiprotozoal, antimicrobial, β-hematin inhibition, cytotoxicity and methemoglobin (MetHb) formation activities of bis(8-aminoquinolines)” (Bioorg Med Chem, 2011)
The source made the active and inactive calls. No cut-off for these calls is given here.

Tests used:
Staphylococcus aureus [1] = assay: Antibacterial activity against methicillin-resistant Staphylococcus aureus ATCC 43300 by CLSI method; assay type: functional, organism-based
Method in brief: (§1)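 Broth dilution method (NCCLS M7-A5). […] MIC is the lowest concentration allowing no detectable growth. MBC is the lowest concentration killing the organism. Highest test concentration was 20 µg/mL.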

[2] = test system: Mycobacterium intracellulare; assay: Antibacterial activity against Mycobacterium intracellular ATCC 23068 at 20 ug/ml by CLSI method; assay type: functional, organism-based
Aspergillus fumigatus = assay: Antifungal activity against Aspergillus fumigatus ATCC 90906 at 20 ug/ml; assay type: functional, organism-based
Plasmodium falciparum [3] = assay: Antimalarial activity against chloroquine-resistant Plasmodium falciparum W2 by LDH assay; assay type: functional, organism-based; conditions: Plasmodium falciparum, W2; read-out: IC50
Method in brief: (§2)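 Antiplasmodial activity was measured in vitro against P. falciparum blood-stage cultures. Read-out was parasite lactate dehydrogenase (LDH) activity, with IC50 values expressed in µg/mL. The same protocol was used for the D6 and W2 strains.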

[4] = Inhibition of beta-hematin formation; assay type: functional
Candida albicans [5] = assay: Antifungal activity against Candida albicans ATCC 90028; assay type: functional, organism-based
Candida albicans [6] = assay: Antifungal activity against Candida albicans ATCC 90028 at 20 ug/ml; assay type: functional, organism-based
Staphylococcus aureus [7] = assay: Antibacterial activity against Staphylococcus aureus by CLSI method; assay type: functional, organism-based
Plasmodium berghei [8] = assay: Antimalarial activity against Plasmodium berghei infected in mouse assessed as negative parasitemia level at 100 mg/kg, po qd for 4 days measured up to 7 days; assay type: functional, organism-based; set-up: dose 100 mg/kg
Method in brief: (§3)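 Mice infected with P. berghei (sensitive strain), 6 per group, dosed orally at 10–100 mg/kg/day × 4. Suppression meant negative parasitemia in all treated animals up to D+7. Survivors were counted at D+60.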

Pichia kudriavzevii = assay: Antifungal activity against Candida krusei at 20 ug/ml; assay type: functional, organism-based
Cryptococcus neoformans [9] = assay: Antifungal activity against Cryptococcus neoformans ATCC 90113; assay type: functional, organism-based
Vero = assay: Cytotoxicity against african green monkey Vero cells up to 10 ug/ml by neutral red assay; assay type: cell-based; conditions: chlorocebus sabaeus
Method in brief: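 Vero (monkey kidney) cells were exposed up to a highest concentration of 10 µg/mL. Viability was read by neutral red uptake.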

Nakaseomyces glabratus = assay: Antifungal activity against Candida glabrata at 20 ug/ml; assay type: functional, organism-based
Leishmania donovani = assay: Antileishmanial activity against promastigotes of Leishmania donovani by alamar blue assay; assay type: functional, organism-based; conditions: Leishmania donovani; for IC50: read-out: IC50
[10] = test system: Mycobacterium intracellulare; assay: Antibacterial activity against Mycobacterium intracellular ATCC 23068 by CLSI method; assay type: functional, organism-based
[11] = Hematotoxicity against RBC assessed as formation of methemoglobin at 20 ug/ml relative to control; assay type: cell-based; conditions: erythrocyte
Method in brief: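 Metabolism-linked methemoglobin toxicity in vitro. Percent MetHb formation was determined at 20 µg/mL of compound relative to vehicle control.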

Cryptococcus neoformans [12] = assay: Antifungal activity against Cryptococcus neoformans ATCC 90113 at 20 ug/ml; assay type: functional, organism-based
Plasmodium falciparum [13] = assay: Antimalarial activity against chloroquine-sensitive Plasmodium falciparum D6 by LDH assay; assay type: functional, organism-based; conditions: Plasmodium falciparum, D6; read-out: IC50; method in brief: as §2
Plasmodium berghei [14] = assay: Antimalarial activity against Plasmodium berghei infected in mouse assessed as complete elimination of malaria parasites from animals at 100 mg/kg, po qd for 4 days measured up to 60 days; assay type: functional, organism-based; set-up: dose 100 mg/kg
Method in brief: (§4)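 Rodent P. berghei (sensitive strain) blood-schizontocidal model, 6 mice per group. Compounds were given orally once daily for 4 days at 10, 25, 50 or 100 mg/kg/day. Cure meant complete parasite elimination with survival to day D+60.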

Plasmodium berghei [15] = assay: Antimalarial activity against Plasmodium berghei infected in mouse assessed as complete elimination of malaria parasites from animals at 50 mg/kg, po qd for 4 days measured up to 60 days; assay type: functional, organism-based; set-up: dose 50 mg/kg; method in brief: as §4
Plasmodium berghei [16] = assay: Antimalarial activity against Plasmodium berghei infected in mouse assessed as complete elimination of malaria parasites from animals at 25 mg/kg, po qd for 4 days measured up to 60 days; assay type: functional, organism-based; set-up: dose 25 mg/kg; method in brief: as §4
Plasmodium berghei [17] = assay: Antimalarial activity against Plasmodium berghei infected in mouse assessed as negative parasitemia level at 10 mg/kg, po qd for 4 days measured up to 7 days; assay type: functional, organism-based; set-up: dose 10 mg/kg; method in brief: as §3
Staphylococcus aureus [18] = assay: Antibacterial activity against methicillin-resistant Staphylococcus aureus ATCC 43300 at 20 ug/ml by CLSI method; assay type: functional, organism-based; method in brief: as §1

Row | Compound | IC50 (Staphylococcus aureus [1]) [µg/mL] | MIC (Staphylococcus aureus [1]) [µg/mL] | Activity (Aspergillus fumigatus) | IC50 (Plasmodium falciparum [3]) [µg/mL] | IC50 [4] [µM] | MFC (Candida albicans [6]) | Activity (Pichia kudriavzevii) | IC50 (Cryptococcus neoformans [9]) [µg/mL] | MFC (Cryptococcus neoformans [9]) [µg/mL] | MIC (Cryptococcus neoformans [9]) [µg/mL] | Activity (Vero) | Activity (Nakaseomyces glabratus) | IC90 (Leishmania donovani) [µg/mL] | IC50 (Leishmania donovani) [µg/mL] | IC50 [10] [µg/mL] | MIC [10] [µg/mL] | Methemoglobin formation [11] [%] | Activity (Plasmodium berghei [14]) | Activity (Plasmodium berghei [15]) | MIC (Candida albicans [6]) | also measured
1 | COc1cc(NC(C)CCCNC(=O)NC(CCCCN)C(=O)NCCCC(C)Nc2cc(OC)cc3ccc(C(C)(C)C)nc23)c2nc(C(C)(C)C)ccc2c1.Cl (single isomer, unassigned) | 1.97 | 5 | inactive | 1.3 | 45 | inactive | inactive | 6.45 | 10 | 10 | Non-toxic | inactive | 36 | 21 | 7.12 | 20 | 2.25 |  |  |  | MBC (Staphylococcus aureus [1]): 5 µg/mL; MBC [2]: inactive; IC50 (Candida albicans [5]): 17.9 µg/mL; MIC (Candida albicans [5]): 20 µg/mL; IC50 (Staphylococcus aureus [7]): 2.58 µg/mL; MBC (Staphylococcus aureus [7]): 5 µg/mL; MIC (Staphylococcus aureus [7]): 5 µg/mL; Activity (Plasmodium berghei [8]): Active
2 | COc1cc(NC(C)CCCNC(=S)NCCCC(C)Nc2cc(OC)cc3cccnc23)c2ncccc2c1.Cl.Cl (stereo not drawn) | 3 | 5 | inactive | 2.4 | > 1000 | inactive | inactive | 15 |  |  | Non-toxic | inactive | 20 | 4 | 4.5 |  | 3.7 |  |  |  | MBC (Staphylococcus aureus [1]): 10 µg/mL; IC50 (Candida albicans [5]): 10 µg/mL; MFC (Cryptococcus neoformans [12]): inactive; MIC (Cryptococcus neoformans [12]): inactive; IC50 (Plasmodium falciparum [13]): 2.3 µg/mL
3 | COc1cc(NC(C)CCCNC(=O)NC(CCCNC(=N)N)C(=O)NCCCC(C)Nc2cc(OC)cc3cccnc23)c2ncccc2c1 (single isomer, unassigned; 36) |  |  | inactive |  |  | inactive | inactive |  |  |  |  | inactive |  |  |  |  |  | Active | inactive | inactive | 
4 | COc1cc(NC(C)CCCNC(=O)N[C@H](CCCN)C(=O)NCCCC(C)Nc2cc(OC)cc3ccc(C(C)(C)C)nc23)c2nc(C(C)(C)C)ccc2c1.Cl (stereo partly drawn) | 1.78 | 5 | inactive | 0.3 | 10.8 | inactive | inactive | 9.97 | 20 |  | Non-toxic | inactive | 34 | 20 | 10 | 20 | 2.3 | Active | Active | inactive | MBC (Staphylococcus aureus [1]): 5 µg/mL; MBC [2]: inactive; IC50 (Candida albicans [5]): > 20 µg/mL; IC50 (Staphylococcus aureus [7]): 2.73 µg/mL; MBC (Staphylococcus aureus [7]): 5 µg/mL; MIC (Staphylococcus aureus [7]): 5 µg/mL; Activity (Plasmodium berghei [16]): Active; Activity (Plasmodium berghei [17]): Active
5 | COc1cc(NC(C)CCCNCCNCCNCCCC(C)Nc2cc(OC)cc3cccnc23)c2ncccc2c1.Cl.Cl (stereo not drawn) |  |  | inactive | 1.5 | 180 | inactive | inactive | 15 | 20 | 20 | Non-toxic | inactive | 27 |  | 10 | 20 | 8.4 | Active | Active | inactive | IC50 (Candida albicans [6]): Not Active; Activity (Plasmodium berghei [16]): Active; IC50 (Staphylococcus aureus [18]): Not Active; MBC (Staphylococcus aureus [18]): inactive; MIC (Staphylococcus aureus [18]): inactive; Activity (Plasmodium berghei [17]): Active; IC50 (Plasmodium falciparum [13]): 2.6 µg/mL; MBC [10]: 20 µg/mL
6 | COc1cc(NC(C)CCCNCOC(=O)NCCCC(C)Nc2cc(OC)cc3cccnc23)c2ncccc2c1.Cl.Cl (stereo not drawn) |  |  | inactive |  | 101 | inactive | inactive | 4.5 | 5 | 5 | Non-toxic | inactive | 38 | 20 |  |  | 5.3 |  |  | inactive | IC50 (Candida albicans [6]): Not Active; Activity (Plasmodium berghei [8]): Active; IC50 (Plasmodium falciparum [13]): 2.6 µg/mL
7 | COc1cc(NC(C)CCCNC(=O)CC[C@H](N)C(=O)NCCCC(C)Nc2cc(OC)cc3cccnc23)c2ncccc2c1.Cl (stereo partly drawn) | 15 | 20 | inactive |  | 85 | inactive | inactive | 15 | 20 | 20 | Non-toxic | inactive | 35 | 16 | 15 | 20 | 13.35 | Active | Active | inactive | MBC [2]: inactive; IC50 (Candida albicans [6]): Not Active; Activity (Plasmodium berghei [16]): Active; MBC (Staphylococcus aureus [18]): inactive; Activity (Plasmodium berghei [17]): Active
